The source of these data is ChEMBL document CHEMBL2021777 (J Med Chem, 2012).

The structures appear in SMILES notation. Calls of active or inactive are those of the source. The calls are words filed in the database; no cut-off is given here. Where only a bound is given, the exact number is not on record here.

Data set [1] can be described thus: Inhibition of CYP3A up to 10 uM. The data set is classed as ADME. A digest of the protocol: (§1)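 Percent inhibition of CYP isoforms (CYP1A, CYP2C9, CYP2C19, CYP2D6, CYP3A; CYP1A2 reported) with test compound at concentrations up to 10 μM.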
For data set [2], the target named is 5-hydroxytryptamine receptor 1D (Homo sapiens) (UniProt P28221). The experiment in a line: Displacement of [3H][…] from 5-HT1D at 10 uM. A general note: In a radioligand displacement assay an active substance lowers the binding of a labelled ligand.
Data set [3] has as its target Acetylcholine receptor; alpha1/beta1/delta/gamma (Homo sapiens) (UniProt P02708+P07510+P11230+Q07001). Kind of data set: Antagonist activity at human alpha1beta1gammadelta nAChR expressed in TE671/RD cells at 10 uM by 86Rb+ flux assay. Format: functional, cell-based. A digest of the protocol: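 Human clonal TE671/RD cells endogenously express muscle-type α1*-nAChRs (α1, β1, γ, δ). Cells were kept at low passage (1−26 from frozen stocks). Function was read as 86Rb+ efflux, with agonist and antagonist modes tested up to 10 μM.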

The target of data set [4] is 5-hydroxytryptamine receptor 2A (Homo sapiens) (UniProt P28223). Kind of data set: Displacement of [3H]Ketanserin from 5-HT2A at 10 uM.
For data set [5], the target named is Sodium-dependent serotonin transporter (Homo sapiens) (UniProt P31645). Kind of data set: Displacement of [3H]Citalopram from SERT at 10 uM.
Data set [6] deals with T1, 5-hydroxytryptamine receptor 2C (Homo sapiens) (UniProt P28335).
T1 sequence (whole entry): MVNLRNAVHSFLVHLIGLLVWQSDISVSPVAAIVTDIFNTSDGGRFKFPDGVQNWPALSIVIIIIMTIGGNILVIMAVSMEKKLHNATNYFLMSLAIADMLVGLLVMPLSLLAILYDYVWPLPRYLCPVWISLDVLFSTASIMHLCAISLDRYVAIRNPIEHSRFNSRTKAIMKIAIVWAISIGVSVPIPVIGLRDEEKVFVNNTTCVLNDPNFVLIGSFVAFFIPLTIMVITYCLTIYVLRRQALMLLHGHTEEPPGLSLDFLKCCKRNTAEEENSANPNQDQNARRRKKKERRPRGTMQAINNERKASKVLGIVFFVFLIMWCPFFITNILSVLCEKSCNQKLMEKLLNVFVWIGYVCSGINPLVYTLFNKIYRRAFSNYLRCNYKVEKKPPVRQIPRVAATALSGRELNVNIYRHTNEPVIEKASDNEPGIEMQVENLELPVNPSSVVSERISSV
Kind of data set: Displacement of [3H]Mesulergine from 5-HT2C at 10 uM.

For data set [7], the target named is Neuronal acetylcholine receptor; alpha4/beta2 (Homo sapiens, UniProt P17787+P43681). The experiment in a line: Agonist activity at human high sensitive and low sensitive alpha4beta2 nAChR expressed in SH-EP1 cells assessed as 86Rb+ ion efflux by flip-plate technique relative to sazetidine-A. Format: functional, cell-based. The method, boiled down:
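SH-EP1-hα4β2 cells (stably transfected human α4 and β2, low passage 1−26) express mixed high- and low-sensitivity α4β2-nAChRs. Efficacy was measured by 86Rb+ flux on this mixed population. High-sensitivity efficacy was extrapolated by defining a reference agonist as 100% full agonist at the HS receptor.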

For data set [8], the target named is 5-hydroxytryptamine receptor 6 (Homo sapiens) (UniProt P50406). The experiment in a line: Displacement of [3H]LSD from 5-HT6 at 10 uM.
The test system of another data set is Mus musculus. Kind of data set: Ex-vivo beta2* nAChR receptor occupancy in mouse brain at 10 mg/kg, ip administered 30 mins prior to testing. Format: functional. The settings on record: route intraperitoneal. A digest of the protocol: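 Mice dosed at 10 mg/kg, or water, by intraperitoneal injection 30 min before brain collection (the forced-swim time point); ex vivo β2*-nAChR occupancy measured in brain.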

Data set [9] addresses Cannabinoid receptor 1 (Homo sapiens) (UniProt P21554). Kind of data set: Displacement of [3H]CP55940 from CB1 receptor at 10 uM.
Data set [10] can be described thus: Displacement of radioligand from oxytocin receptor. Particulars: concentration not given here.
Data set [11] can be described thus: Displacement of [3H]Baclofen from GABA-B at 10 uM.
Data set [12] deals with Metabotropic glutamate receptor 5 (Homo sapiens) (UniProt P41594). The experiment in a line: Displacement of [3H]MPEP from mGluR5 at 10 uM.
A short description of data set [13]: Displacement of [3H]PK11195 from PBR at 10 uM.
The target of data set [14] is T2, 5-hydroxytryptamine receptor 1A (Homo sapiens) (UniProt P08908).
T2 sequence (whole entry): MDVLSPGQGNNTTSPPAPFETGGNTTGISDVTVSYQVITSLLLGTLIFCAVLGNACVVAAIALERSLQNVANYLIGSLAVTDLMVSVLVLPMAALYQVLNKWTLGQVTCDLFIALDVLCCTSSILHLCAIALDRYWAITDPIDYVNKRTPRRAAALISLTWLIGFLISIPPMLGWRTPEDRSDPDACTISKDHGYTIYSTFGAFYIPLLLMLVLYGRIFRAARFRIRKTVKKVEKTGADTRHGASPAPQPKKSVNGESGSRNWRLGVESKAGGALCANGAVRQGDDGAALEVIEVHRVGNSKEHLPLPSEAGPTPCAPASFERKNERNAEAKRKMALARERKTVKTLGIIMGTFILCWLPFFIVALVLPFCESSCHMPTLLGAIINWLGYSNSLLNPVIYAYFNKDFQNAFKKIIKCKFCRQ
Kind of data set: Displacement of [3H]8-OH-DPAT from 5-HT1A at 10 uM.

Data set [15] concerns the target T3, D(4) dopamine receptor (Homo sapiens) (UniProt P21917).
T3 sequence (whole entry): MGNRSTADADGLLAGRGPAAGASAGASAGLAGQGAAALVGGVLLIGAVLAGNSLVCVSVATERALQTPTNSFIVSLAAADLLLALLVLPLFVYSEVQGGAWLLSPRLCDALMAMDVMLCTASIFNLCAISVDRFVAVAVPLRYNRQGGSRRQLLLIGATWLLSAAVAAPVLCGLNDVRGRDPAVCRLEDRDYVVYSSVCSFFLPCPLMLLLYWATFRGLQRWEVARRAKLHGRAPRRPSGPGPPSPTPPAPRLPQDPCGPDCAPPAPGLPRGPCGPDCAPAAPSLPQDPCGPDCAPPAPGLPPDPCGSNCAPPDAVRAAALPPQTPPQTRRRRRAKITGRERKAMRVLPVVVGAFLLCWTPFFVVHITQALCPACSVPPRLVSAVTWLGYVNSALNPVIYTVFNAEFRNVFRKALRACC
Kind of data set: Displacement of [3H]N-methylspiperone from D4 at 10 uM.

The target of data set [16] is Sodium-dependent noradrenaline transporter (Homo sapiens) (UniProt P23975). Kind of data set: Displacement of [3H]Nisoxetine from NET at 10 uM.
The target of a further data set is Cytochrome P450 1A2 (Homo sapiens, UniProt P05177). Kind of data set: Inhibition of CYP1A2 up to 10 uM. Format: ADME. The method, boiled down: as §1
Data set [17] concerns the target Neuronal acetylcholine receptor; alpha4/beta4 (Rattus norvegicus, UniProt P09483+P12392). Kind of data set: Displacement of [3H] epibatidine from rat alpha4beta4 nAChR by beta scintillation counting. Format: protein-complex assay.

Sequence of 5-hydroxytryptamine receptor 6 (Homo sapiens) (P50406 whole entry): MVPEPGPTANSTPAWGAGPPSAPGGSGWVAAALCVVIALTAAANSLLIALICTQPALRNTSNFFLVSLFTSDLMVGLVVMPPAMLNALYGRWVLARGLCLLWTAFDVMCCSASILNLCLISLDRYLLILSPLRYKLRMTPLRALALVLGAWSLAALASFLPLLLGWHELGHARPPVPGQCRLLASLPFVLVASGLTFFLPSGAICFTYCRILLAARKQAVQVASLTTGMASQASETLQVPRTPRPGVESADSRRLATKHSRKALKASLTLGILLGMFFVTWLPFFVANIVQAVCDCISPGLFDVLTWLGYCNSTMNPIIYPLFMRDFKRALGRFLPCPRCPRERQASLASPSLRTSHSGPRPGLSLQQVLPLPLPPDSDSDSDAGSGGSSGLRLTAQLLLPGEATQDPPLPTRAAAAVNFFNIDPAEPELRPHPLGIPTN
Sequence of Metabotropic glutamate receptor 5 (Homo sapiens) (P41594 21-1212 limits assumed): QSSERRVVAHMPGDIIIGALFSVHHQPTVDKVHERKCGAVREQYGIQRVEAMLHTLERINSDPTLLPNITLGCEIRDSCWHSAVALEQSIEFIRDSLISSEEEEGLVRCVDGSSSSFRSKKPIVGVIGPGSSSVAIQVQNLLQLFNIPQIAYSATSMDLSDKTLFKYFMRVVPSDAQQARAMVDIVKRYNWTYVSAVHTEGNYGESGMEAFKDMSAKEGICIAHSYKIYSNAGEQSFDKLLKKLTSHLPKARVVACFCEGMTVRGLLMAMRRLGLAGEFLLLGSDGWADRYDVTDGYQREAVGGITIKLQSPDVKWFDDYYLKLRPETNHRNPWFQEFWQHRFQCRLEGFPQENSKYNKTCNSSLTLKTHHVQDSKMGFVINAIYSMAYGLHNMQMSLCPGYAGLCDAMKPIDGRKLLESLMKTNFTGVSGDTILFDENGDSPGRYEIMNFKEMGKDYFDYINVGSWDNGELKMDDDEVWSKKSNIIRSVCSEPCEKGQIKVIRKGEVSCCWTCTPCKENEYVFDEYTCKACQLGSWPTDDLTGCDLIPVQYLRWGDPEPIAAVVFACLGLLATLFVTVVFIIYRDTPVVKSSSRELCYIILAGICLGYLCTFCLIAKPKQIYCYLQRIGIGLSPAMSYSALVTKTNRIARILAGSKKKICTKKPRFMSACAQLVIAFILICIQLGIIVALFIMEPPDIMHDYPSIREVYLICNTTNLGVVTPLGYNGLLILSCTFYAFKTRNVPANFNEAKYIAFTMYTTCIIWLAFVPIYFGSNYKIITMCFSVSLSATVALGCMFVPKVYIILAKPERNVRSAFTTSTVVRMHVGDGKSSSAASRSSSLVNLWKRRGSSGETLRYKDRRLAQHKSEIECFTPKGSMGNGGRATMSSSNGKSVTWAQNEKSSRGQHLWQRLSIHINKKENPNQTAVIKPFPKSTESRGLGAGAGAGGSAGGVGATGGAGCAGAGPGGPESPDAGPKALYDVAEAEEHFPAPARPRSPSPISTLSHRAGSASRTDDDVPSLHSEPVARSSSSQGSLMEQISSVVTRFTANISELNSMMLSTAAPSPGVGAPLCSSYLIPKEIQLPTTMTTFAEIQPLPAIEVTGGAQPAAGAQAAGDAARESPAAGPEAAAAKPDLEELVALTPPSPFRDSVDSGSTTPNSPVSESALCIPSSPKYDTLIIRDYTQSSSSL
Sequence of 5-hydroxytryptamine receptor 1D (Homo sapiens) (P28221 whole entry): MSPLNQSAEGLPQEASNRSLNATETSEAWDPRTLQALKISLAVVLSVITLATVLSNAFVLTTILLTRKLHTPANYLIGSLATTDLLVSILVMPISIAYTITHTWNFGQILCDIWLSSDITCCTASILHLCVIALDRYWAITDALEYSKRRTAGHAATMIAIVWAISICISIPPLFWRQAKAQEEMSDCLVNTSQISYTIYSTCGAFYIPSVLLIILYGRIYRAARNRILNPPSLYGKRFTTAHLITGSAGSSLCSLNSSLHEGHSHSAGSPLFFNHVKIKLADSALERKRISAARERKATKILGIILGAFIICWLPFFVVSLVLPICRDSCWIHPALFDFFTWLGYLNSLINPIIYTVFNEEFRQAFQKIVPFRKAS
Sequence of Neuronal acetylcholine receptor; alpha4/beta4 (P09483 whole entry): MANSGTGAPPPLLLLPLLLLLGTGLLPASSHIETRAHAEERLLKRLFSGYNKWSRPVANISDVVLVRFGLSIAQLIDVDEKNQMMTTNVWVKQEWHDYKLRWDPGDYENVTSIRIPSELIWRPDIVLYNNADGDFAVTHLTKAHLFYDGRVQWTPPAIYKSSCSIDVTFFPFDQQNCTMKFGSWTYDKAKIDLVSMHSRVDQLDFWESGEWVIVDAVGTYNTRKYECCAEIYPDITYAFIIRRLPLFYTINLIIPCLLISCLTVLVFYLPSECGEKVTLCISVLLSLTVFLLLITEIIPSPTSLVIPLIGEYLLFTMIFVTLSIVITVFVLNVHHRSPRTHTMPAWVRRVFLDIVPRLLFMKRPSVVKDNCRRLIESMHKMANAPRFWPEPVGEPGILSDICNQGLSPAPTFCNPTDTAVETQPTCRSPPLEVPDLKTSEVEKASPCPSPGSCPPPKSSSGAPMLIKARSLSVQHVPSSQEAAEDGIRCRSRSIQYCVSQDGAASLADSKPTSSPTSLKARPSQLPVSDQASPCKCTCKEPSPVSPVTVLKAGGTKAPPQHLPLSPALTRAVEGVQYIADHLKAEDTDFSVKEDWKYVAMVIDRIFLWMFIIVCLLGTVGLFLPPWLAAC
Sequence of Neuronal acetylcholine receptor; alpha4/beta4 (P12392 whole entry): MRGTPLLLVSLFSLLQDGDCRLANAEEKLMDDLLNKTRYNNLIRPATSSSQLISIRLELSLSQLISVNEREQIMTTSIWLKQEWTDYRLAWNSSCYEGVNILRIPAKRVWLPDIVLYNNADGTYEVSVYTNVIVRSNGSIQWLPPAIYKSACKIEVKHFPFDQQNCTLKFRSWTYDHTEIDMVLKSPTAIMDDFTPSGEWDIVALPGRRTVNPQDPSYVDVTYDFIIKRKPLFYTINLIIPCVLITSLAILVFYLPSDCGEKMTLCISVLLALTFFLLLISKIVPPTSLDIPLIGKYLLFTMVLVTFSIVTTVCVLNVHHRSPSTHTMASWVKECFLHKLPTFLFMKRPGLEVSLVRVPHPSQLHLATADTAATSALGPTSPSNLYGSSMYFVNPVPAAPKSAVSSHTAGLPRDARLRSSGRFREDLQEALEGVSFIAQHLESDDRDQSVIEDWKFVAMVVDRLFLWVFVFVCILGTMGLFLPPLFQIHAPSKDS
Sequence of Cannabinoid receptor 1 (Homo sapiens) (P21554 whole entry): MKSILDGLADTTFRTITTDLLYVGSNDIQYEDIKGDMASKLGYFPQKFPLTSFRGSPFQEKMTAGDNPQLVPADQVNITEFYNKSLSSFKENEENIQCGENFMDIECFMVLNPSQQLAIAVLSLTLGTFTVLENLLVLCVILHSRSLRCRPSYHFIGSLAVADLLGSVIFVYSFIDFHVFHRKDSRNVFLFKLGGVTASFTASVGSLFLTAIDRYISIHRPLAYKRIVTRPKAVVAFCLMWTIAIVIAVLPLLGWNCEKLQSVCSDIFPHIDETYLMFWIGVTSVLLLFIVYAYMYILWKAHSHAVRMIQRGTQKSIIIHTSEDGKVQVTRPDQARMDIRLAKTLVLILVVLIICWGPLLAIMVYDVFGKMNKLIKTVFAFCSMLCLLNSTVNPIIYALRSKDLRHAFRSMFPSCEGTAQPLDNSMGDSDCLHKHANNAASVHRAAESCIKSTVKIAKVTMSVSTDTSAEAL
Sequence of Sodium-dependent serotonin transporter (Homo sapiens) (P31645 whole entry, looked up): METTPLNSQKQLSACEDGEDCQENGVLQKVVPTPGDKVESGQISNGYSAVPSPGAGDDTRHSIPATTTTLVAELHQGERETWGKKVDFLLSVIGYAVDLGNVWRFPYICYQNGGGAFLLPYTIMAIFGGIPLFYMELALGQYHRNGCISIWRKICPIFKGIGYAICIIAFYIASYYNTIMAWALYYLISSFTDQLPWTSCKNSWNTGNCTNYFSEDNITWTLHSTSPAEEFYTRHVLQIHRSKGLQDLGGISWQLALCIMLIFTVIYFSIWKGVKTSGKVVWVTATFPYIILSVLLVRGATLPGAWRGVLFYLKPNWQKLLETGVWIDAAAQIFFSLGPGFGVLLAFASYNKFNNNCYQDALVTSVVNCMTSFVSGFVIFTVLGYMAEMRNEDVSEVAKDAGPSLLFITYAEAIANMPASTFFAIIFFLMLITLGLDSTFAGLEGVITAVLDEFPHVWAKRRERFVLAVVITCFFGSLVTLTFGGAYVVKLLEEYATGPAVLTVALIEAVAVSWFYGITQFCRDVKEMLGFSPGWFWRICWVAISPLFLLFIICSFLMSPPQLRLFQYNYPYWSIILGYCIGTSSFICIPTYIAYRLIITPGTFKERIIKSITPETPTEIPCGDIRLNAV
Sequence of Sodium-dependent noradrenaline transporter (Homo sapiens) (P23975 whole entry): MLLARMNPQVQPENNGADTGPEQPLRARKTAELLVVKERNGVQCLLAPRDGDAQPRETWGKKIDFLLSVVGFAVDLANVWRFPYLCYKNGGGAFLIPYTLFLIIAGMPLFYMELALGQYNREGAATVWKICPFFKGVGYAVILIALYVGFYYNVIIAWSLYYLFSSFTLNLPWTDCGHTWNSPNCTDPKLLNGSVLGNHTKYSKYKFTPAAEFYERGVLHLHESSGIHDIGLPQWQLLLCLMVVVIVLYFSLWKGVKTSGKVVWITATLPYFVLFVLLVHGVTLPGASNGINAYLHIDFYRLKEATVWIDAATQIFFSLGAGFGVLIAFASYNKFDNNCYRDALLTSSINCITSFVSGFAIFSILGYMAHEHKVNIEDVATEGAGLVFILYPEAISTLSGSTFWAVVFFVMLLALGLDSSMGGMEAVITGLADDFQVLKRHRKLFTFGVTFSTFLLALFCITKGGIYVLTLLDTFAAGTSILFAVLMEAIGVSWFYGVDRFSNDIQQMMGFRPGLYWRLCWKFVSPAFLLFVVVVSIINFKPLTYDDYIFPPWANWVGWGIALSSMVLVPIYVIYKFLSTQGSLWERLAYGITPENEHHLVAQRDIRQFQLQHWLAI

For the compound `OCC[C@H]1C[C@@H]1c1cncc(OC[C@@H]2CCN2)c1`, the “inhibition (INH)” value in [1] is given as “<= 25%”. Moreover, the inhibition (in general, the drop in the measured response relative to a control, in per cent) in [2] is 5.6%; in [4], 34.2%; in data set [5] it was 42.7%; in [6], 2.4%; in data set [8] it was -7.1%; in [9], -3.4%. Further, the inhibition in data set [10] is 9.4%; in [11] it was 8.9%; in [12], 9.1%; in data set [13], 4.7%; in [14], -7.7%; in [15], 8.3%. For the same compound, the result in [3] was inactive. Further, the Efficacy in data set [7] is 21%. In the data set with Mus musculus, this compound came in with an Activity of 85%.

As to `COCC[C@H]1C[C@@H]1c1cncc(OC[C@@H]2CCN2)c1`, the “inhibition (INH)” value in data set [1] is given as “<= 25%”; against Cytochrome P450 1A2 it was 70%. The inhibition in data set [16] is -0.2%; in [2] it was 1.2%; in [4], 43.7%; in data set [5] it was 39.3%; in data set [6], 33.8%; in data set [8], 1.4%. In addition, the inhibition was -2% in [9]; -1.4% in [10]; 3.2% in [11]; 5.1% in data set [12]; -5.9% in data set [13]; -7.2% in [14]. The inhibition in data set [15] is 15.8%. The outcome in data set [3] was inactive. Further, the Efficacy in [7] came out at 6%. Also, the Activity in the data set on Mus musculus is given as 85%. In data set [17], the affinity corresponds to a Ki of 50.2 nM.

Consider `CNC(=O)OCC[C@H]1C[C@@H]1c1cncc(OC[C@@H]2CCN2)c1`, for which the “inhibition (INH)” value in data set [1] is “<= 25%”; at Cytochrome P450 1A2, 80%. Moreover, the inhibition is 69.6% in [16]; 6.3% in data set [6]; -6.4% in data set [8]; 25% in data set [14]; 17% in data set [15]. Further, the result in data set [3] was inactive. The Efficacy in [7] is 17%. The same compound came in with an Activity with Mus musculus of 65%. Further, the affinity in data set [17] corresponds to a Ki of 441 nM.
